V-ATPase pHluor: regulators of yeast V-ATPase proton pumping, primary screen, pHLuorin cytosolic pH fluorescence; S. cerevisiae; response, % at 10 µM; 350,000 compounds, 0.37% hits; AID 504577, 2011; in the data active means response mostly above about 7.3%, no sharp cut-off; inactive means mostly below about 5.4%; further: actives read high
aDG glyco act: activators of alpha-DG glycosylation, primary screen, uHTS, Pro5-aDG cells, AlphaScreen. AID 624168, 2012. activation, % at 10 µM. 360,000 compounds, 0.22% hits. alpha-DG glycosylation AlphaScreen (IIH6); 0% Pro5, 100% B10-LARGE cell signal;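 active means activation of at least 8% versus controls, or a plate z-score of at least 8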;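 further: Pro5 are CHO cells carrying HIG-tagged alpha-DG that lacks glycosylation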
ADAM17 inh: ADAM17 inhibitors, primary screen, biochemical, QFRET; AID 720648, 2013; recombinant ADAM17, EDANS/DABCYL FRET peptide cleavage; 370,000 compounds, 0.83% hits; inhibition, % at 6.95 µM;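 active means inhibition above the mean of compounds lying between control limits plus 3 SD, set per campaign, cut at about 8.5% in these data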
Lipid droplet: inhibitors of hepatocyte lipid droplet formation, primary screen, imaging, high-throughput imaging, BODIPY stain. AML12 mouse hepatocytes, oleate lipid droplets. inhibition, % at 6.5 µM. 240,000 compounds, 0.4% hits. AID 1656, 2009;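 active means lipid droplet intensity inhibited by at least 50%, with more than 500 cells counted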
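Assay system: AML12 hepatocytes (mouse) / Also added: 100 µM oleic acid challenge / Times: overnight treatment with compound plus oleate / Detection: high-content imaging of BODIPY-stained droplets and DAPI nuclei / Evaluation: % inhibition of lipid droplet signal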
MPTP inh: mitochondrial permeability transition pore inhibitors, primary screen, biochemical, isolated mouse mitochondria, absorbance; 360,000 compounds, 1.4% hits; inhibition, % at 10 µM; AID 602449, 2012; Ca2+ swelling absorbance, 30 min;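 active means inhibition of 50% or more, scaled per plate between neutral and stimulator controls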
ADAM10 inh: human ADAM10 inhibitors, primary screen, biochemical, QFRET, HTS. Disintegrin and metalloproteinase domain-containing protein 10 (Homo sapiens), O14672. recombinant ADAM10, EDANS/DABCYL FRET peptide cleavage, 3 h. inhibition, % at 7 µM. 370,000 compounds, 0.62% hits. AID 720582, 2013;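 active means inhibition above a per-campaign cutoff equal to the mean of compounds falling between control-based bounds plus 3 SD, cut at about 20% in these data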
Target sequence (O14672 214-748 limits assumed): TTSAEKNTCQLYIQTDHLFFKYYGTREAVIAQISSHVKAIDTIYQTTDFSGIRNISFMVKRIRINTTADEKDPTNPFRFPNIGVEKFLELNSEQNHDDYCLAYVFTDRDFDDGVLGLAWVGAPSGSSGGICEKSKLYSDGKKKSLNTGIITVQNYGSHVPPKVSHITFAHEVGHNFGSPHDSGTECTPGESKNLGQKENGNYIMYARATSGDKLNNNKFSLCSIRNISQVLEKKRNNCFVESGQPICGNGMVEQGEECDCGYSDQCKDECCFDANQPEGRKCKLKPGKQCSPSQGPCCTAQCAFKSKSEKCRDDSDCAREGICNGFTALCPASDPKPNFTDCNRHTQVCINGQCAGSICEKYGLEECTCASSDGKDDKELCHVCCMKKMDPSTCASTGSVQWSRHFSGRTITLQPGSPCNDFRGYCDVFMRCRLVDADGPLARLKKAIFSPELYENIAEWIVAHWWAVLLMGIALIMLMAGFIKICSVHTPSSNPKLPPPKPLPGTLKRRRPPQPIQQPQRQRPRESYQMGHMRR
Rh123 counter: fluorescence retest of MPTP screen hits in isolated mitochondria, single concentration; shares compounds with MPTP inh; membrane potential, Rhodamine 123 fluorescence; inhibition, % at 10 µM; 5,000 compounds, 78% hits; AID 624504, 2012; in the data active means inhibition above about 22%
MPTP swell DR: mitochondrial permeability transition pore inhibitors, dose response, biochemical, absorbance, uHTS hits; IC50, µM; 780 compounds, 58% hits; isolated mitochondria swelling; shares compounds with MPTP inh; in the data active means IC50 below about 20 µM
MPTP cs DR: fluorescent counter-screen in isolated mitochondria, dose response, counter-screen for MPTP inhibitor project, biochemical, fluorescence, uHTS hits | shares compounds with MPTP inh | isolated mitochondria counterscreen, fluorescence read-out | IC50, µM | 780 compounds, 49% hits | AID 651564, 2012; in the data active means IC50 below about 80 µM
Numbers stand for hits; 0 = inactive; - = not tested or not shown. Most compounds without a hit are left out; they make up all but 3.1% or so of the library.

SMILES	V-ATPase pHluor	aDG glyco act	ADAM17 inh	Lipid droplet	MPTP inh	ADAM10 inh	Rh123 counter	others
O=C(Nc1ccc(Cl)cc1)Nc1nnc(-c2ccncc2)s1	0	0	0	0	79	0	24
COc1ccc(COc2ccccc2C(=O)NCc2ccccc2)cc1F	0	0	0	0	96	0	88
Cn1cccc1C1C=C(c2ccc(C(C)(C)C)cc2)Nc2ncnn21 (stereo unspecified)	0	0	0	-	82	0	69
CCn1c2ccccc2c2cc(NC(=O)CSc3nnc(-c4ccccc4)n3Cc3ccco3)ccc21	-	-	0	-	-	0	-
COC(=O)c1ccc(NC(=O)Nc2ccc([N+](=O)[O-])cc2)cc1	0	0	0	0	94	0	85
NCCc1c(-c2ccccc2)n(-c2ccccc2)c2ccccc12	0	0	0	0	79	0	0
O=C(NCCN1CCC(Cc2ccccc2)CC1)C1CCCN(S(=O)(=O)c2cccs2)C1 (stereo unspecified)	-	-	0	-	-	0	-
CCCCCCc1cc2cc(C(=O)OCC)c(=O)oc2cc1O	0	0	0	0	93	0	87
COCCOc1ccc(C(F)(F)F)cc1NC(=O)c1ccc(C)cc1	0	0	0	0	58	0	0	MPTP swell DR=15;MPTP cs DR=0
COCCSc1ncccc1-c1nc2ccccc2[nH]1	-	-	0	-	-	0	-
O=C(Nc1cccc(Cl)c1)Nc1nnc(CC2=CCCCC2)s1	0	0	0	0	89	0	44
CC(C)c1ccc(CC(=O)N2CCC2(C)C(=O)Nc2cccc(C#N)c2)cc1 (stereo unspecified)	-	0	0	-	0	0	-
CC(OC(=O)C1=COCCO1)C(=O)Nc1ccc(Oc2ccccc2)cc1 (stereo unspecified)	0	0	0	0	0	0	-
Cc1cc(O)c(-c2cc(C(=O)Nc3ccc(S(=O)(=O)N4CCOCC4)cc3)[nH]n2)cc1C	0	0	0	0	0	0	-
Cc1ccc(S(=O)(=O)N2CCN(C(=O)COC(=O)Cc3ccc(F)cc3)CC2)c(C)c1	0	0	0	-	0	0	-
CN1C(=O)[C@@](O)(c2cccn2C)c2cc(Cl)ccc21	-	-	0	-	-	0	-
Nc1nc(C23CC4CCC(CC(C4)C2)C3)cs1	0	0	0	0	64	0	0	MPTP swell DR=0;MPTP cs DR=0
c1coc(CN(Cc2cccs2)Cc2nnnn2C2CCCCC2)c1	0	0	0	0	0	0	-
CC(C)(C)CN1CCNC[C@H]1Cc1cccc2ccccc12	0	0	0	-	55	0	0	MPTP swell DR=7.1;MPTP cs DR=66
CCOc1cc(CCNC(=O)c2cc3ccsc3n2C)ccc1OC	-	-	0	-	-	0	-
CCCCCCCCN1CCS(=O)(=O)N(Cc2ccc(F)cc2)C(C(=O)OC)C1 (stereo unspecified)	-	-	0	-	-	0	-
S=C(NCCc1ccccc1)Nc1ccc(Cl)cc1	0	0	0	0	100	0	90
COc1ccc(-c2cc(=O)n(-c3ccc([N+](=O)[O-])cc3)[nH]2)cc1	0	0	0	0	97	0	71
CC(C)(C)OC(=O)N/N=C/c1cc(N=Nc2ccccc2)ccc1O	0	0	0	0	96	0	69
O=C(COCc1ccccc1)NC1CCCCN(Cc2cccc(Cl)c2)C1=O (stereo unspecified)	-	-	0	-	-	0	-
SMILES	V-ATPase pHluor	aDG glyco act	ADAM17 inh	Lipid droplet	MPTP inh	ADAM10 inh	Rh123 counter	others
CCCCCCc1cc2cc(C(=O)NC)c(=N)oc2cc1O	0	0	0	-	96	0	91
COC(=O)[C@]12C[C@H](CC(=O)NCc3ccc(OC)c(OC)c3)C(=O)N(Cc3ccccc3)C1=C[C@H](C1CCCC1)O[C@@H]2C	-	-	0	-	-	0	-
N#CCC[C@H]1CC[C@]2(CCCN(C(=O)c3ccco3)C2)O1	-	-	0	-	-	0	-
Cc1csc2ncnc(NC3CCN(Cc4ccccc4)CC3)c12	0	0	0	0	92	0	87
COc1ccccc1Nc1nc(NCc2ccco2)c2ccccc2n1	0	0	0	0	70.6	0	83.8
CCOC(=O)[C@@]12CCCC=C1N(CCc1ccc(Cl)cc1)C(=O)[C@H]2CC(=O)NCc1ccc(C)o1	-	-	0	-	-	0	-
NC(=O)C1CCN(c2ncc(Br)cn2)CC1	-	-	0	-	-	0	-
COc1cccc(C(C[N+](=O)[O-])c2c(C)[nH]n(-c3ccccc3)c2=O)c1 (stereo unspecified)	0	0	0	0	0	0	-
Cc1ccc(S(=O)(=O)c2nc(-c3ccccc3)oc2NCc2cccnc2)cc1	0	0	0	-	0	0	-
O=C(Nc1ccccc1)N1CCN(Cc2ccc(Cl)cc2)CC1	0	0	0	0	0	0	-
COc1ccc(C2C(C(=O)N3CCCCC3C)CC(=O)N2c2ccc(OC)cc2)cc1 (stereo unspecified)	-	-	0	-	-	0	-
Cc1ccc(S(=O)(=O)/N=C2/NC(=O)/C(=C/c3ccc(Br)o3)S2)cc1	0	0	0	0	53.4	0	68.0
CCCN(CCC)CCNS(=O)(=O)c1ccc2c(c1)CCN2C(=O)C1CCC1	0	0	0	0	0	0	-
Cc1ccc(Sc2ccc(NC(=O)CCl)cc2)cc1C	0	0	0	0	52	0	21
COc1ccc(N2CCN(c3ncnc4c3[nH]c3ccccc34)CC2)cc1	0	6.2	0	0	79.1	0	106.5
Cc1ccc(-c2nnc(SCc3ccc([N+](=O)[O-])cc3)n2-c2ccccc2)cc1	-	-	0	-	-	0	-
COC(=O)[C@]12C[C@H](CC(=O)N3CCCC3)C(=O)N(Cc3ccco3)C1=C[C@H](C(C)C)O[C@@H]2C1CC1	-	-	0	-	-	0	-
CC(C)(C)C(=O)NC(=S)NNC(=O)c1ccncc1	0	0	0	0	0	0	-
CCOC(=O)[C@@]12CCC3=C1N(CCC3)C(=O)[C@H](CC(=O)N1CCC(c3ccccc3)CC1)C2	-	-	0	-	-	0	-
Cc1ccccc1CN1CCCCC(NC(=O)c2ccccc2)C1=O (stereo unspecified)	-	-	0	-	-	0	-
COC(=O)/C=C1\SC(=Nc2ccccc2)NC1=O	0	0	0	0	0	0	-
O=C(NCCc1c[nH]c2ccccc12)OCc1cn(Cc2ccc(F)c(F)c2)nn1	-	-	0	-	-	0	-
